Measured values reported in ChEMBL document CHEMBL1795311, “Synthesis, antiproliferative activity, and mechanism of action of a series of 2-{[(2E)-3-phenylprop-2-enoyl]amino}benzamides” (Eur J Med Chem, 2011).

Columns and labels:
K562 [1] = assay: Antiproliferative activity against human K562 cells at 10 uM after 48 hrs by trypan blue assay; format: functional; conditions: K562, 48 h, read-out: GI
K562 [2] = assay: Growth inhibition of human K562 cells after 48 hrs by trypan blue assay; format: functional, cell-based; conditions: K562, 48 h
CCRF-CEM = assay: Growth inhibition of human CCRF-CEM cells after 48 hrs by SRB assay; format: functional
Procedure, shortened: (§1)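 NCI DTP panel cells grown in RPMI 1640 with 5% FBS and 2 mM L-glutamine, preincubated 24 h, then given five concentrations (10-fold or ½-log dilutions from DMSO stock) for 48 h at 37 °C. Cells fixed with TCA, stained with SRB, absorbance read at 515 nm, with time-zero plates as reference.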

HL-60 = assay: Growth inhibition of human HL60 cells after 48 hrs by SRB assay; format: functional; conditions: HL-60, 48 h; procedure, shortened: as §1
K562 [3] = assay: Growth inhibition of human K562 cells after 48 hrs by SRB assay; format: functional; conditions: K562, 48 h; procedure, shortened: as §1
MOLT-4 = assay: Growth inhibition of human MOLT4 cells after 48 hrs by SRB assay; format: functional; conditions: MOLT-4, 48 h; procedure, shortened: as §1
RPMI-8226 = assay: Growth inhibition of human RPMI8226 cells after 48 hrs by SRB assay; format: functional; conditions: RPMI-8226, 48 h; procedure, shortened: as §1
A549 = assay: Growth inhibition of human A549 cells after 48 hrs by SRB assay; format: functional; conditions: A549, 48 h; procedure, shortened: as §1
EKVX = assay: Growth inhibition of human EKVX cells after 48 hrs by SRB assay; format: functional; procedure, shortened: as §1
HOP-62 = assay: Growth inhibition of human HOP62 cells after 48 hrs by SRB assay; format: functional; conditions: HOP-62, 48 h; procedure, shortened: as §1
HOP-92 = assay: Growth inhibition of human HOP92 cells after 48 hrs by SRB assay; format: functional; conditions: HOP-92, 48 h; procedure, shortened: as §1
NCI-H226 = assay: Growth inhibition of human NCI-H226 cells after 48 hrs by SRB assay; format: functional; conditions: NCI-H226, 48 h; procedure, shortened: as §1
NCI-H23 = assay: Growth inhibition of human NCI-H23 cells after 48 hrs by SRB assay; format: functional; conditions: NCI-H23, 48 h; procedure, shortened: as §1
NCI-H460 = assay: Growth inhibition of human NCI-H460 cells after 48 hrs by SRB assay; format: functional; conditions: NCI-H460, 48 h; procedure, shortened: as §1
COLO 205 = assay: Growth inhibition of human COLO205 cells after 48 hrs by SRB assay; format: functional; conditions: COLO 205, 48 h; procedure, shortened: as §1
HCT-116 = assay: Growth inhibition of human HCT116 cells after 48 hrs by SRB assay; format: functional; conditions: HCT-116, 48 h; procedure, shortened: as §1
HCT-15 = assay: Growth inhibition of human HCT15 cells after 48 hrs by SRB assay; format: functional; conditions: HCT-15, 48 h; procedure, shortened: as §1
HT-29 = assay: Growth inhibition of human HT-29 cells after 48 hrs by SRB assay; format: functional; conditions: HT-29, 48 h; procedure, shortened: as §1
KM12 = assay: Growth inhibition of human KM12 cells after 48 hrs by SRB assay; format: functional; conditions: KM12, 48 h; procedure, shortened: as §1
SW-620 = assay: Growth inhibition of human SW620 cells after 48 hrs by SRB assay; format: functional; conditions: SW-620, 48 h
Procedure, shortened: (§2)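 Run by the NCI Developmental Therapeutics Program: cells in RPMI 1640 with 5% FBS and 2 mM L-glutamine, plated at 5000–40,000 cells/well and grown 24 h before dosing. Drug (DMSO stock) given at five concentrations for 48 h at 37 °C, 5% CO2. Adherent cells fixed with cold TCA, stained with 0.4% SRB and read at 515 nm. GI50, TGI and LC50 taken from the time-zero, control and treated absorbances.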

SF-268 = assay: Growth inhibition of human SF268 cells after 48 hrs by SRB assay; format: functional; conditions: SF-268, 48 h; procedure, shortened: as §1
SF-295 = assay: Growth inhibition of human SF295 cells after 48 hrs by SRB assay; format: functional; conditions: SF-295, 48 h; procedure, shortened: as §1
SF-539 = assay: Growth inhibition of human SF539 cells after 48 hrs by SRB assay; format: functional; conditions: SF-539, 48 h; procedure, shortened: as §1
SNB-19 = assay: Growth inhibition of human SNB19 cells after 48 hrs by SRB assay; format: functional; conditions: SNB-19, 48 h; procedure, shortened: as §2
SNB-75 = assay: Growth inhibition of human SNB75 cells after 48 hrs by SRB assay; format: functional; conditions: SNB-75, 48 h; procedure, shortened: as §2
U-251 = assay: Growth inhibition of human U251 cells after 48 hrs by SRB assay; format: functional; conditions: U-251, 48 h; procedure, shortened: as §2
LOX IMVI = assay: Growth inhibition of human LOXIMVI cells after 48 hrs by SRB assay; format: functional; procedure, shortened: as §1
Malme-3M = assay: Growth inhibition of human MALME-3M cells after 48 hrs by SRB assay; format: functional; procedure, shortened: as §1
M14 = assay: Growth inhibition of human M14 cells after 48 hrs by SRB assay; format: functional; conditions: M14, 48 h; procedure, shortened: as §1
MDA-MB-435 = assay: Growth inhibition of human MDA-MB-435 cells after 48 hrs by SRB assay; format: functional; conditions: MDA-MB-435, 48 h; procedure, shortened: as §1
SK-MEL-28 = assay: Growth inhibition of human SK-MEL-28 cells after 48 hrs by SRB assay; format: functional; conditions: SK-MEL-28, 48 h; procedure, shortened: as §2
SK-MEL-5 = assay: Growth inhibition of human SK-MEL-5 cells after 48 hrs by SRB assay; format: functional; conditions: SK-MEL-5, 48 h; procedure, shortened: as §2
UACC-62 = assay: Growth inhibition of human UACC62 cells after 48 hrs by SRB assay; format: functional; conditions: UACC-62, 48 h; procedure, shortened: as §2
OVCAR-3 = assay: Growth inhibition of human OVCAR3 cells after 48 hrs by SRB assay; format: functional; conditions: OVCAR-3, 48 h; procedure, shortened: as §1
OVCAR-5 = assay: Growth inhibition of human OVCAR5 cells after 48 hrs by SRB assay; format: functional; conditions: OVCAR-5, 48 h; procedure, shortened: as §1
NCI/ADR-RES = assay: Growth inhibition of human NCI/ADR-RES cells after 48 hrs by SRB assay; format: functional; procedure, shortened: as §1
SK-OV-3 = assay: Growth inhibition of human SKOV3 cells after 48 hrs by SRB assay; format: functional; conditions: SK-OV-3, 48 h; procedure, shortened: as §2
786-0 = assay: Growth inhibition of human 786-0 cells after 48 hrs by SRB assay; format: functional; conditions: 786-0, 48 h; procedure, shortened: as §1
A498 = assay: Growth inhibition of human A498 cells after 48 hrs by SRB assay; format: functional; conditions: A498, 48 h; procedure, shortened: as §1
ACHN = assay: Growth inhibition of human ACHN cells after 48 hrs by SRB assay; format: functional; procedure, shortened: as §1
CAKI-1 = assay: Growth inhibition of human Caki1 cells after 48 hrs by SRB assay; format: functional; conditions: CAKI-1, 48 h; procedure, shortened: as §1
RXF 393 = assay: Growth inhibition of human RXF393 cells after 48 hrs by SRB assay; format: functional; conditions: RXF 393, 48 h; procedure, shortened: as §1
SN12C = assay: Growth inhibition of human SN12C cells after 48 hrs by SRB assay; format: functional; procedure, shortened: as §2
TK-10 = assay: Growth inhibition of human TK10 cells after 48 hrs by SRB assay; format: functional; conditions: TK-10, 48 h; procedure, shortened: as §2
UO-31 = assay: Growth inhibition of human UO31 cells after 48 hrs by SRB assay; format: functional; conditions: UO-31, 48 h; procedure, shortened: as §2
PC-3 = assay: Growth inhibition of human PC3 cells after 48 hrs by SRB assay; format: functional; conditions: PC-3, 48 h; procedure, shortened: as §1
DU-145 = assay: Growth inhibition of human DU145 cells after 48 hrs by SRB assay; format: functional; conditions: DU-145, 48 h; procedure, shortened: as §1
MCF7 = assay: Growth inhibition of human MCF7 cells after 48 hrs by SRB assay; format: functional; conditions: MCF7, 48 h; procedure, shortened: as §1
MDA-MB-231 = assay: Growth inhibition of human MDA-MB-231 cells after 48 hrs by SRB assay; format: functional; conditions: MDA-MB-231, 48 h; procedure, shortened: as §1
[4] = Growth inhibition of human Hs 578T cells after 48 hrs by SRB assay; format: functional; procedure, shortened: as §1
BT-549 = assay: Growth inhibition of human BT549 cells after 48 hrs by SRB assay; format: functional; conditions: BT-549, 48 h; procedure, shortened: as §1
T47D = assay: Growth inhibition of human T47D cells after 48 hrs by SRB assay; format: functional; procedure, shortened: as §2
MDA-MB-468 = assay: Growth inhibition of human MDA-MB-468 cells after 48 hrs by SRB assay; format: functional; conditions: MDA-MB-468, 48 h; procedure, shortened: as §1

## NC(=O)c1cc(Br)ccc1NC(=O)/C=C/c1cccc(Br)c1
K562 [1]
  inhibition of growth at 10 µM: 45.9%
K562 [2]
  IC50: > 10000 nM

## NC(=O)c1cc(Cl)ccc1NC(=O)/C=C/c1cccc(Cl)c1
K562 [1]
  inhibition of growth at 10 µM: 28.2%
K562 [2]
  IC50: > 10000 nM

## NC(=O)c1cc(Br)ccc1NC(=O)/C=C/c1cccc(Cl)c1
K562 [1]
  inhibition of growth at 10 µM: 25.5%
K562 [2]
  IC50: > 10000 nM

## Cc1cccc(/C=C/C(=O)Nc2ccc(Br)cc2C(N)=O)c1
K562 [1]
  inhibition of growth at 10 µM: 43.8%
K562 [2]
  IC50: > 10000 nM

## NC(=O)c1cc(Br)ccc1NC(=O)/C=C/c1ccccc1Br
K562 [1]
  inhibition of growth at 10 µM: 46.2%
K562 [2]
  IC50: > 10000 nM

## NC(=O)c1cc(Br)ccc1NC(=O)/C=C/c1ccccc1
K562 [1]
  inhibition of growth at 10 µM: 62.4%
K562 [2]
  IC50: 5000 nM
CCRF-CEM
  GI50: 429 nM
HL-60
  GI50: 346 nM
K562 [3]
  GI50: 415 nM
MOLT-4
  GI50: 1860 nM
RPMI-8226
  GI50: 1030 nM
A549
  GI50: 1020 nM
EKVX
  GI50: 2410 nM
HOP-62
  GI50: 1510 nM
HOP-92
  GI50: 1960 nM
NCI-H226
  GI50: 2610 nM
NCI-H23
  GI50: 1090 nM
NCI-H460
  GI50: 662 nM
COLO 205
  GI50: 917 nM
HCT-116
  GI50: 663 nM
HCT-15
  GI50: 1040 nM
HT-29
  GI50: 527 nM
KM12
  GI50: 739 nM
SW-620
  GI50: 705 nM
SF-268
  GI50: 1830 nM
SF-295
  GI50: 625 nM
SF-539
  GI50: 819 nM
SNB-19
  GI50: 2000 nM
SNB-75
  GI50: 2070 nM
U-251
  GI50: 887 nM
LOX IMVI
  GI50: 3270 nM
Malme-3M
  GI50: 1210 nM
M14
  GI50: 482 nM
MDA-MB-435
  GI50: 231 nM
SK-MEL-28
  GI50: 839 nM
SK-MEL-5
  GI50: 435 nM
UACC-62
  GI50: 782 nM
OVCAR-3
  GI50: 349 nM
OVCAR-5
  GI50: 2920 nM
NCI/ADR-RES
  GI50: 400 nM
SK-OV-3
  GI50: 1410 nM
786-0
  GI50: 1760 nM
A498
  GI50: 1700 nM
ACHN
  GI50: 3360 nM
CAKI-1
  GI50: 1340 nM
RXF 393
  GI50: 444 nM
SN12C
  GI50: 2960 nM
TK-10
  GI50: 2670 nM
UO-31
  GI50: 1850 nM
PC-3
  GI50: 684 nM
DU-145
  GI50: 935 nM
MCF7
  GI50: 569 nM
MDA-MB-231
  GI50: 2190 nM
[4]
  GI50: 624 nM
BT-549
  GI50: 1410 nM
T47D
  GI50: 1570 nM
MDA-MB-468
  GI50: 279 nM

## Cc1ccccc1/C=C/C(=O)Nc1ccc(I)cc1C(N)=O
K562 [1]
  inhibition of growth at 10 µM: 26.3%
K562 [2]
  IC50: > 10000 nM

## NC(=O)c1cc(Cl)ccc1NC(=O)/C=C/c1cccc(Br)c1
K562 [1]
  inhibition of growth at 10 µM: 27%
K562 [2]
  IC50: > 10000 nM

## NC(=O)c1cc(Cl)ccc1NC(=O)/C=C/c1ccccc1Cl
K562 [1]
  inhibition of growth at 10 µM: 58%
K562 [2]
  IC50: 7400 nM

## NC(=O)c1ccccc1NC(=O)/C=C/c1ccccc1
K562 [1]
  inhibition of growth at 10 µM: 14.2%
K562 [2]
  IC50: > 10000 nM
